Assays:
[1] = Inhibition of Enterovirus A71 protease 3C using DabcylKEALFQ-GPPQF-E(Edans)-NH2 as substrate incubated for 10 mins by fluorospectrometry
Outline: (§1)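 FRET cleavage assay in 20 mM Tris-HCl, 100 mM NaCl, 1 mM EDTA, 1 mM DTT, pH 7.3. Final enzyme 2 μM for CVB3 3Cpro or 3 μM for EV-A71 3Cpro, preincubated with inhibitor (0–100 μM) for 10 min at 37 °C. Reaction started with 20 μM final Dabcyl-KEALFQ↓GPPQF-E(Edans)-NH₂. Edans dequenching read at ex 360/em 460 nm. Triplicate, mean ± SD.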

[2] = Inhibition of […] protease 3C using DabcylKEALFQ-GPPQF-E(Edans)-NH2 as substrate incubated for 10 mins by fluorospectrometry; set-up: species or system Coxsackievirus; outline: as §1
[3] = Inhibition of SARS coronavirus M protease using Dabcyl-KTSAVLQ-SGFRKM-E(Edans)-NH2 as substrate incubated for 10 mins by fluorospectrometry; set-up: species or system Severe acute respiratory syndrome-related coronavirus
Outline: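 FRET cleavage assay with 0.5 µM recombinant SARS-CoV Mpro (authentic termini) in 20 mM Tris-HCl, 100 mM NaCl, 1 mM EDTA, 1 mM DTT, pH 7.3. Enzyme was preincubated with inhibitor (0–100 µM) for 10 min at 37 °C, then 20 µM final substrate was added. Fluorescence was read at ex 360/em 460 nm. Triplicate, mean ± SD; IC50 from curve fitting.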

[4] = Inhibition of human coronavirus NL63 M protease using Dabcyl-KTSAVLQ-SGFRKM-E(Edans)-NH2 as substrate incubated for 10 mins by fluorospectrometry
Outline: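 0.5 μM final HCoV-NL63 Mpro preincubated 10 min at 37 °C with inhibitor (0–100 μM) in pH 7.3 Tris buffer (100 mM NaCl, 1 mM EDTA, 1 mM DTT). Cleavage of 20 μM Dabcyl-KTSAVLQ↓SGFRKM-E(Edans)-NH₂ followed by fluorescence at 460 nm with 360 nm excitation. IC50 from triplicate measurements, mean ± SD.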

[5] = test system: Enterovirus A71; assay: Antiviral activity against Enterovirus A71 infected in HuH7 cells expressing T7 RNA polymerase assessed as reduction in viral RNA replication incubated for 24 hrs by luciferase reporter gene assay; assay type: functional, organism-based; details: Enterovirus A, Huh-7, 24 h
Outline: (§2)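 Huh-T7 cells (DMEM, 2 mM glutamine, penicillin/streptomycin, 10% FCS growth or 2% maintenance, G-418 400 μg·mL⁻¹) transfected with enteroviral replicon. Compound added in growth medium at 40 μM for screening or 0, 1.25, 2.5, 5, 10, 20, 40 μM for EC50. After 24 h, cells lysed and luciferase activity read. Triplicate or quadruplicate, mean ± SD.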

[6] = Antiviral activity against […] infected in HuH7 cells expressing T7 RNA polymerase assessed as reduction in viral RNA replication incubated for 24 hrs by luciferase reporter gene assay; assay type: functional, organism-based; details: B3, Huh-7, 24 h; outline: as §2
[7] = test system: SARS-CoV; assay: Antiviral activity against SARS coronavirus infected in HuH7 cells expressing T7 RNA polymerase assessed as reduction in viral RNA replication incubated for 24 hrs by luciferase reporter gene assay; assay type: functional, organism-based; details: Severe acute respiratory syndrome-related coronavirus, Huh-7, 24 h
Outline: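 SARS-CoV replicon (DNA-launched, Renilla luciferase reporter) was transfected into Huh-T7 cells at 80–90% confluency. Compound at 0, 1.25, 2.5, 5, 10, 20 or 40 µM in growth medium was added after transfection. At 24 h, cells were lysed and luciferase activity measured. Runs were in triplicate or quadruplicate, reported as mean ± SD.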

[8] = Antiviral activity against […] infected in HuH7 cells expressing T7 RNA polymerase assessed as reduction in virus-induced cytopathic effect incubated for 2 days by non-radioactive cell proliferation assay; assay type: functional, organism-based; details: B3, Huh-7, 48 h
[9] = test system: Human coronavirus 229E; assay: Antiviral activity against Human coronavirus 229E infected in HuH7 cells expressing T7 RNA polymerase assessed as reduction in virus-induced cytopathic effect incubated for 48 hrs by Alamar blue based assay; assay type: functional, organism-based; details: Huh-7, 48 h
[10] = test system: Middle East respiratory syndrome-related coronavirus; assay: Antiviral activity against Middle East respiratory syndrome coronavirus infected in HuH7 cells expressing T7 RNA polymerase assessed as reduction in virus-induced cytopathic effect incubated for 2 days by non-radioactive cell proliferation assay; assay type: functional, organism-based; details: Huh-7, 48 h
[11] = test system: Middle East respiratory syndrome-related coronavirus; assay: Antiviral activity against Middle East respiratory syndrome coronavirus infected in Vero cells assessed as reduction in virus-induced cytopathic effect incubated for 3 days by non-radioactive cell proliferation assay; assay type: functional, organism-based; details: 72 h
[12] = test system: SARS-CoV; assay: Antiviral activity against SARS coronavirus infected in Vero E6 cells assessed as reduction in virus-induced cytopathic effect incubated for 2 days by non-radioactive cell proliferation assay; assay type: functional, organism-based; details: Severe acute respiratory syndrome-related coronavirus, Vero C1008, 48 h
[13] = test system: Enterovirus A71; assay: Antiviral activity against Enterovirus A71 infected in RD cells assessed as reduction in virus-induced cytopathic effect incubated for 3 days by MTS assay; assay type: functional, organism-based; details: Enterovirus A, 72 h
Outline: (§3)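 CPE reduction assay. RD (EV-A71) or HeLa Rh (EV-D68, HRV) cells seeded 24 h earlier in medium with 2% FCS; HRV2/HRV14 medium contained 30 mM MgCl₂. Serial compound dilutions added with virus. At 3 days post infection, 5% MTS added for 1 h at 37 °C and OD498 read. EC50 taken as 50% protection versus controls by logarithmic interpolation; morphology also checked microscopically.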

[14] = test system: enterovirus D68; assay: Antiviral activity against Enterovirus D68 infected in HeLa Rh cells assessed as reduction in virus-induced cytopathic effect incubated for 3 days by MTS assay; assay type: functional, organism-based; details: Enterovirus D, 72 h; outline: as §3
[15] = test system: rhinovirus A2; assay: Antiviral activity against Human rhinovirus 2 infected in HeLa Rh cells assessed as reduction in virus-induced cytopathic effect incubated for 3 days by MTS assay; assay type: functional, organism-based; details: Rhinovirus A, 72 h; outline: as §3
[16] = test system: rhinovirus B14; assay: Antiviral activity against Human rhinovirus 14 infected in HeLa Rh cells assessed as reduction in virus-induced cytopathic effect incubated for 3 days by MTS assay; assay type: functional, organism-based; details: Rhinovirus B, 72 h; outline: as §3
[17] = Cytotoxicity against human HuH7 cells expressing T7 RNA polymerase assessed as reduction in cell viability incubated for 2 days by non-radioactive cell proliferation assay; assay type: cell-based, Huh-7
[18] = Cytotoxicity against human RD cells assessed as reduction in cell viability incubated for 3 days by MTS assay; assay type: cell-based
[19] = Cytotoxicity against human HeLa Rh cells assessed as reduction in cell viability incubated for 3 days by MTS assay; assay type: cell-based
[20] = Therapeutic index, ratio of CC50 for human HuH7 cells expressing T7 RNA polymerase to EC50 for […] infected in human HuH7 cells expressing T7 RNA polymerase; assay type: toxicity, cell-based; details: read-out: Ratio CC50/EC50
[21] = Therapeutic index, ratio of CC50 for human HuH7 cells expressing T7 RNA polymerase to EC50 for Human coronavirus 229E infected in human HuH7 cells expressing T7 RNA polymerase; assay type: toxicity, cell-based; details: read-out: Ratio CC50/EC50
Outline: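 Huh7 cells were infected with HCoV-229E at […] for 1.5 h at 37 °C and washed. Complete DMEM containing inhibitor (0–40 µM) was added. […] CC50 came from a parallel AlamarBlue viability assay normalised to no-inhibitor and 1% Triton X-100 controls. Therapeutic index = CC50/EC50.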

[22] = Therapeutic index, ratio of CC50 for human HuH7 cells expressing T7 RNA polymerase to EC50 for Middle East respiratory syndrome coronavirus infected in human HuH7 cells expressing T7 RNA polymerase; assay type: toxicity, cell-based; details: read-out: Ratio CC50/EC50
[23] = Therapeutic index, ratio of CC50 for monkey Vero cells to EC50 for Middle East respiratory syndrome coronavirus infected in monkey Vero cells; assay type: toxicity, cell-based; details: read-out: Ratio CC50/EC50
[24] = Therapeutic index, ratio of CC50 for monkey Vero E6 cells to EC50 for SARS coronavirus infected in monkey Vero E6 cells; assay type: toxicity, cell-based, Vero C1008; details: read-out: Ratio CC50/EC50
[25] = Therapeutic index, ratio of CC50 for human RD cells to EC50 for Enterovirus A71 infected in human RD cells; assay type: toxicity, cell-based; details: read-out: Ratio CC50/EC50
Outline: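 RD cells were seeded 24 h ahead in 2% FCS medium, then given compound serial dilutions plus EV-A71 (BRCR) inoculum. After 3 days, MTS was added for 1 h at 37 °C and OD498 read. EC50 was interpolated as the concentration giving 50% protection from CPE. CC50 was measured on uninfected host cells by viability or cytotoxicity kits. Index = CC50/EC50.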

[26] = Therapeutic index, ratio of CC50 for human HeLa Rh cells to EC50 for Enterovirus D68 infected in human HeLa Rh cells; assay type: toxicity, cell-based; details: read-out: Ratio CC50/EC50
[27] = Therapeutic index, ratio of CC50 for human HeLa Rh cells to EC50 for Human rhinovirus 2 infected in human HeLa Rh cells; assay type: toxicity, cell-based; details: read-out: Ratio CC50/EC50
[28] = Therapeutic index, ratio of CC50 for human HeLa Rh cells to EC50 for Human rhinovirus 14 infected in human HeLa Rh cells; assay type: toxicity, cell-based; details: read-out: Ratio CC50/EC50

**Q.** For O=C(/C=C/c1ccccc1)N[C@@H](Cc1ccccc1)C(=O)N[C@@H](C[C@@H]1CCNC1=O)C(=O)C(=O)NCc1ccccc1, which IC50 [1] is on record?
**A.** 1.22 µM

**Q.** And the IC50 [2]?
**A.** 6.56 µM

**Q.** What about the IC50 [3] of the same compound?
**A.** 1.95 µM

**Q.** And the IC50 [4]?
**A.** > 50 µM

**Q.** And the EC50 [5]?
**A.** 4.5 µM

**Q.** And the EC50 [6]?
**A.** 4.5 µM

**Q.** What about the EC50 [7] of the same compound?
**A.** 2 µM

**Q.** And the EC50 [8]?
**A.** 14 µM

**Q.** What about the EC50 [9] of the same compound?
**A.** 11.8 µM

**Q.** And the EC50 [10]?
**A.** 0.0048 µM

**Q.** And the EC50 [11]?
**A.** 13.4 µM

**Q.** And the EC50 [12]?
**A.** 5.8 µM

**Q.** And the EC50 [13]?
**A.** 9.8 µM

**Q.** What about the EC50 [14] of the same compound?
**A.** 0.48 µM

**Q.** What about the EC50 [15] of the same compound?
**A.** 5.6 µM

**Q.** What about the EC50 [16] of the same compound?
**A.** 4.3 µM

**Q.** What about the CC50 at 48 h [17] of the same compound?
**A.** > 265 µM

**Q.** What about the CC50 at 72 h [18] of the same compound?
**A.** 97 µM

**Q.** What about the CC50 at 72 h [19] of the same compound?
**A.** 35.5 µM

**Q.** What about the selectivity ratio [20] of the same compound?
**A.** > 10

**Q.** And the selectivity ratio [21]?
**A.** > 10

**Q.** And the selectivity ratio [22]?
**A.** > 10

**Q.** What about the selectivity ratio [23] of the same compound?
**A.** > 10

**Q.** What about the selectivity ratio [24] of the same compound?
**A.** > 10

**Q.** And the selectivity ratio [25]?
**A.** > 10

**Q.** What about the selectivity ratio [26] of the same compound?
**A.** > 10

**Q.** What about the selectivity ratio [27] of the same compound?
**A.** > 15

**Q.** What about the selectivity ratio [28] of the same compound?
**A.** > 15
